PP5 primary = PP5 phosphatase inhibitors, primary screen, biochemical, fluorescence | actives 0.18% (n = 320,000) | purified PP5c, OMFP substrate fluorescence | Serine/threonine-protein phosphatase 5 (Homo sapiens), P53041 | inhibition, % at 6.7 µM | AID 1987, 2009;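 active means inhibition above the campaign's mean inhibition across all tested compounds plus 3 SD, cut at about 9.5% in these data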
ASAP1 inh = inhibitors of human ASAP1 ArfGAP activity, primary screen, biochemical, fluorescence polarization | actives 0.19% (n = 360,000) | ASAP1-stimulated ARF1 GTP hydrolysis, GDP FP detection | inhibition, % at 16.5 µM | Arf-GAP with SH3 domain, ANK repeat and PH domain-containing protein 1 (Homo sapiens), … | AID 624377, 2012; in the data active means inhibition above about 25%
ARFGAP1 inhibitor = inhibitors of rat ARFGAP1 GAP activity, primary screen, biochemical, fluorescence polarization, GDP tracer. ADP-ribosylation factor GTPase-activating protein 1 (Rattus norvegicus), Q62848. Arfgap1-stimulated ARF1 GTP hydrolysis, GDP FP detection. inhibition, % at 16.5 µM. actives 0.26% (n = 360,000). AID 651572, 2012;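 active means inhibition above a per-plate limit, mean inhibition of low control wells plus 3 SD, cut at about 25% in these data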
Target sequence (Q62848 1-136 limits assumed): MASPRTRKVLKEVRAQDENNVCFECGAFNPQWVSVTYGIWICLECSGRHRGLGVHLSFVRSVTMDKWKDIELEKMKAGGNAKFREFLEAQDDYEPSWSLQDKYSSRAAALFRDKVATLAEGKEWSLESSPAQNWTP
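Repeats: one replicate per compound; assay system: rat Arfgap1 catalytic domain, aa 1-136; times: enzyme reaction 120 min at 25 °C after 20 min preincubation; detection: FP of antibody-bound GDP Alexa 633 tracer, ex 620/em 688 nm; benchmarks: high control wells lacking Arfgap1, low control full reaction with DMSO; reagent: human ARF1(Δ1-17)-GTP substrate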
PKD1 inh = inhibitors of human PKD1 kinase, biochemical, fluorescence polarization; Serine/threonine-protein kinase D1 (Homo sapiens), Q15139; PKD1 kinase fluorescence polarization assay; inhibition, % (test concentration not listed); actives 0.056% (n = 200,000); AID 797, 2007; in the data active means inhibition above about 50%
Each line names hits and unclear results; the compound was inactive in the other large screens. Most compounds without a hit are left out; they make up all but 0.54% or so of the library.

CCOc1cc2c(C#N)c(N3CCCC3)nc(N)c2c(N)n1	none (no result: PKD1 inh)
Cn1cc(CNCc2ccc(-n3cccn3)cc2)c(-c2ccccc2F)n1	none
COC(=O)[C@H](Cc1ccccc1)N[C@H](c1ccc(OC)cc1)[C@@H](O)Cc1ccccc1	none (no result: PP5 primary, PKD1 inh)
O=C(O)C1C2CCC(O2)C1C(=O)Nc1ccc(F)cc1 (stereo unspecified)	PP5 primary 43.9
CCN(CC)S(=O)(=O)c1ccc(N2CCOCC2)c(NC(=O)COc2ccccc2C#N)c1	ASAP1 inh 37.2
CCCCCCC12C(=Cc3cc4c(cc31)OCCO4)c1cc(OC)c(OC)cc1C(CC(=O)O)N2C(=O)OC (stereo unspecified)	none (no result: PP5 primary, PKD1 inh)
Cc1cccc(NC2=C/C(=N/S(=O)(=O)c3cccs3)c3ccccc3C2=O)c1	ASAP1 inh 32.9
O=[N+]([O-])c1cccnc1N1CCC(c2cc(-c3ccc(Cl)cc3Cl)n[nH]2)CC1	none
COc1ccc(-c2nc3cc(C)c(Br)c(C)n3c2Cc2cccc(F)c2)cc1OC	none (no result: PP5 primary, PKD1 inh)
O=C(O)C1C2CCC(O2)C1C(=O)NCc1ccncc1 (stereo unspecified)	PP5 primary 36.7
CCOc1ccccc1NC(=O)C1C2CCC(O2)C1C(=O)O (stereo unspecified)	PP5 primary 76.7 (no result: PKD1 inh)
O=C(O)c1ccc(NC(=O)C2C3CCC(O3)C2C(=O)O)cc1 (stereo unspecified)	PP5 primary 78.7 (no result: PKD1 inh)
CCOc1ccc2nc3cc(NCc4ccc(OC)cc4)ccc3c(N)c2c1	PP5 primary 15.0 (no result: ASAP1 inh, ARFGAP1 inhibitor, PKD1 inh)
CCOC(=O)C1=C(C)N[C@@]2(O)c3ccccc3C(=O)[C@@]12O	none
COc1ccccc1-c1ccc(OCCCN2CCC(C(O)(c3ccccc3)c3ccccc3)CC2)cc1	none (no result: PP5 primary, PKD1 inh)
COc1ccc(OC)c(NC(=O)C2C3CCC(O3)C2C(=O)O)c1 (stereo unspecified)	PP5 primary 69.4 (no result: ASAP1 inh, ARFGAP1 inhibitor)
CC1=C/C(=C(\c2cc(C)c(O)c(Br)c2)c2ccccc2S(=O)(=O)O)C=C(Br)C1=O	ARFGAP1 inhibitor 30.2 (no result: PKD1 inh)
CCc1ccc(NC(=O)C2C3CCC(O3)C2C(=O)O)cc1 (stereo unspecified)	PP5 primary 79.5 (no result: PKD1 inh)
COc1ccc(C(=O)c2ccc(OC)c(OC)c2)cc1OC	none
CC1(C)Cc2cccc(OCC(=O)N3CCN(c4ccccc4F)CC3)c2O1	none (no result: PKD1 inh)
O=C(Nc1cc(-c2ccccc2)[nH]n1)c1ccccc1F	none (no result: PKD1 inh)
CCc1ccc(S(=O)(=O)/N=C2\C=C(Nc3ccc(O)cc3)C(=O)c3ccccc32)cc1	none (no result: ASAP1 inh, ARFGAP1 inhibitor, PKD1 inh)
COc1ccc(Cc2c(C3CCCCC3)nc3ccc(C)cn23)c(C)c1	none (no result: PP5 primary, PKD1 inh)
CC1(C(=O)NS(=O)(=O)c2ccccc2Cl)CCN1C(=O)c1ccccc1 (stereo unspecified)	none (no result: PP5 primary, PKD1 inh)
Cc1ccc(S(=O)(=O)N2CCN(C(=O)CN3CCOCC3)C2c2ccccc2)cc1 (stereo unspecified)	none
O=C(NCc1ccccc1)[C@@H]1CCCN1C(=O)[C@H]1CCCN1C(=O)c1ccccc1C(F)(F)F	none (no result: PP5 primary, PKD1 inh)
COc1ccccc1CNc1nc(NCc2ccc3occc3c2)c2sccc2n1	none (no result: PP5 primary, PKD1 inh)
CN[C@H]1C[C@@H](c2ccccc2Br)N(C(C)=O)C[C@H]1CO	none (no result: PP5 primary, PKD1 inh)
CCOC(=O)CN1C(=O)C(O)(CC(=O)c2cccc(OC)c2)c2ccccc21 (stereo unspecified)	ARFGAP1 inhibitor 26.2
Cc1ccc2nc(-c3cccc(Cl)c3)c(Cc3ccccc3C(F)(F)F)n2c1	none (no result: PP5 primary, PKD1 inh)
CCCCNS(=O)(=O)c1ccc2nc(SCC(=O)Nc3sccc3C#N)[nH]c2c1	ASAP1 inh 26.6
O=C1C(Nc2ccc(O)cc2)=C/C(=N/S(=O)(=O)c2cccs2)c2ccccc21	ASAP1 inh 31.9 (no result: PP5 primary)
CCCCCCCCN1C(=O)[C@@H](CC(=O)N2CCN(C(=O)c3ccco3)CC2)C[C@@]2(C(=O)OC)C1=C[C@H](C1CCCC1)O[C@@H]2C	none (no result: PP5 primary, PKD1 inh)
CC1OC(CC(=O)O)CC2=C1C(=O)c1c(O)cccc1C2=O (stereo unspecified)	ASAP1 inh 47.0 (no result: PP5 primary, PKD1 inh)
O=C(O)C1C2CCC(O2)C1C(=O)Nc1cccc(F)c1 (stereo unspecified)	PP5 primary 52.1 (no result: ASAP1 inh, ARFGAP1 inhibitor)

Compound activity (PubChem)
